Compound activity (PubChem)
RGS4 inh: human RGS4 inhibition; 310,000 tested, 0.45% active; P49798; B-score at 10 µM; HEK293 M3R/RGS4 inducible, Fluo-4 calcium flux; stronger effect = higher value; triggered by carbachol at its EC20;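 active = B-score, a plate-corrected calcium signal, over three deviations above library mean, with baseline fluorescence within five deviations of library mean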;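 also: RGS4 expression induced by doxycycline in cells with stable M3 receptor; B-score is computed from the integrated fluorescence ratio over baseline after carbachol; higher B-score means a larger calcium signal and so more RGS4 inhibition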
MrgX1 antag: antagonists of human MrgX1 receptor | MRGX1-HEK293 calcium flux, Fluo-4, BAM8-22 antagonism; stronger effect = lower value | AID 588676 | B-score at 10 µM | 310,000 tested, 1.3% active | Q96LB2;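 active = calcium-response B-score plate-corrected more than 3 library SD below zero, starting fluorescence within 5 deviations, no agonist response on first addition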;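 also: peak minus trough fluorescence over baseline after final BAM8-22 challenge near maximal dose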
Target sequence (Q96LB2 whole entry, looked up): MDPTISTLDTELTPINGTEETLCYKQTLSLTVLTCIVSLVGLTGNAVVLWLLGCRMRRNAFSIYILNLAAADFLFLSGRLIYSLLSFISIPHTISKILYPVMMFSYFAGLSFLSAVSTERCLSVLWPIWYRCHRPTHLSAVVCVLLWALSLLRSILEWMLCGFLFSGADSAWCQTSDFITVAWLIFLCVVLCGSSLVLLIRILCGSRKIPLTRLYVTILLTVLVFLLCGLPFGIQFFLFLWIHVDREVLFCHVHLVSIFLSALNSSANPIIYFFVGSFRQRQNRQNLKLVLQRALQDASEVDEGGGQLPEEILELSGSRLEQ
MrgX1 agonist: agonists of human MrgX1 receptor | MrgX1-HEK293 cells, Fluo-4 calcium fluorescence, agonist mode; stronger effect = higher value | B-score at 10 µM | 310,000 tested, 0.44% active | AID 588627;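 active = calcium response B-score plate-corrected fluorescence ratio at least 3 library SD, with starting fluorescence B-score inside 5 SD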
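System: HEK293 cells stably expressing human MrgX1 receptor; Dosing: test compound in the initial addition of three; Schedule: overnight plating, then 30 min 37 °C plus 30 min room-temperature dye loading; Detection: kinetic calcium dye fluorescence, Fluo-4 NW; Controls: per-plate positive and negative controls for Z′ factor.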
RGS4 pot: potentiators or activators of RGS4. HEK293 M3R/inducible RGS4, carbachol calcium flux Fluo4; stronger effect = lower value. B-score at 10 µM. 310,000 tested, 0.92% active. AID 463111;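 active = B-score of the integrated calcium signal more than 4 SD below the library mean, with starting fluorescence not abnormally high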;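 also: negative B-score means reduced calcium response which marks RGS4 activation or potentiation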
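test system = M3R-expressing HEK293 line, RGS4 induced by doxycycline | probe or stimulus = carbachol at ECmax as muscarinic agonist stimulus | timing = dye loading 30 min 37 °C, buffer rest 30 min RT | signal = calcium dye Fluo4 fluorescence | evaluation = B score from integrated fluorescence ratio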
MrgX1 allo act: allosterically activates human MrgX1 receptor signaling; Q96LB2; MrgX1-HEK293, Fluo-4 calcium flux, FDSS; stronger effect = higher value; B-score at 10 µM; 310,000 tested, 0.63% active; AID 588675;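 active = plate-corrected calcium response at least 3 library SD above typical, normal starting fluorescence, not activating the receptor alone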;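 also: compound read alongside a low EC10 to EC30 dose of BAM8-22 agonist; peak minus trough fluorescence over baseline measured at the second addition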
RGS4 inh valid: RGS4 inhibitor validation; shares compounds with RGS4 inh; HEK293 M3R/RGS4, carbachol calcium Fluo-4 fluorescence; carbachol added at its EC20; 0 = buffer wells, 100 = carbachol control; calcium response, % at 10 µM; 1,700 tested, 65% active; AID 492999;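 active = duplicate-averaged calcium response above the buffer-only control mean plus 5 SD of those controls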;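 also: integrated fluorescence ratio F max minus min over baseline F0; higher response in RGS4-induced cells means RGS4 inhibition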
RGS4 uninduced: non-induced cell nonspecific activity of RGS4 inhibitors; 1,900 tested, 20% active; AID 493000; activity (percent), % at 10 µM; HEK293 M3R non-induced, carbachol calcium Fluo-4; submaximal (EC20) carbachol stimulus; buffer wells 0%, carbachol control wells 100%; shares compounds with RGS4 inh; call rule not given here;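 also: RGS4 induction absent so cells express M3R without RGS4; higher means more calcium signal and flags a non-specific hit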
M3R basal Ca ctr: signal in non-induced cells without carbachol, RGS4 inhibitor counter-screen | shares compounds with RGS4 inh | HEK293 M3R/RGS4 non-induced, Fluo-4 calcium, no carbachol; normalised: buffer wells 0%, carbachol wells 100% | calcium response (agonist-mode artifact), % at 10 µM | 1,900 tested, 22% active | AID 493001;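 active = duplicate-averaged calcium rise in uninduced cells above buffer wells' mean plus 5 SD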
* marks the source's active call; other numbers are inactive results; i = inactive; . = no result given. The list is not random: actives were taken first. Their share in the collection is about 3.5%.

SMILES | RGS4 inh | MrgX1 antag | MrgX1 agonist | RGS4 pot | MrgX1 allo act | RGS4 inh valid | RGS4 uninduced | M3R basal Ca ctr
COc1ccc(CCNC(=O)CC2SC(=NCCc3ccccc3)NC2=O)cc1OC (stereo unspecified) | i | i | i | i | i | . | . | .
Fc1ccc(/C=N/N2CCN(Cc3ccccc3)CC2)cc1 | i | i | i | i | i | . | . | .
O=c1c2ccccc2nc(N/N=C/c2c(O)ccc3ccccc23)n1O | 8.43* | i | i | i | i | 40.0%* | 43.5%* | i
COc1ccc(C2=NN(CN3C(=O)C(=O)c4ccccc43)C(c3ccc(C)cc3)C2)cc1 (stereo unspecified) | 6.74* | i | i | i | i | 18.5%* | i | i
O=S(=O)(c1cccc2nsnc12)N1CCNCC1 | i | i | i | i | i | . | . | .
C[C@]12C(=O)N(c3cccc(F)c3)C(=O)N1[C@@H]1c3ccccc3OC[C@@H]1[C@H]2c1ccccc1 | i | i | i | i | i | i | i | i
CCOC(=O)c1cccc(NC(=O)c2cc(C)nn2-c2ccccc2)c1 | i | i | i | i | i | . | . | .
O=C1Nc2ccccc2C1=Nc1ccc(Cl)cc1 | i | i | i | i | i | . | . | .
C[C@]12C(=O)N(c3ccccc3)C(=O)N1[C@@H]1c3ccccc3OC[C@@H]1[C@H]2c1ccccc1 | i | i | i | i | i | i | i | i
O=C(O)CCN1C(=O)/C(=C\c2ccc(-c3nc4ccccc4s3)o2)SC1=S | i | i | i | i | i | i | i | 53.5%*
COc1ccc(/C=C\C(=O)c2c(O)ccc3c(C)cc(=O)oc23)cc1 | i | i | i | i | i | . | i | i
COc1ccc(/C=C2/SC(=O)N(CCNC(=O)C3COc4ccccc4O3)C2=O)cc1 (stereo unspecified) | i | i | i | i | i | . | . | .
Cc1[nH]n(-c2ccccc2)c(=O)c1C=Nc1cnc2ccccc2c1 | i | i | i | i | i | . | . | .
Cc1cccc(OCc2nnc(SCC(=O)N3CCCCC3)o2)c1 | i | i | i | i | i | . | . | .
O=C(CCl)Nc1nc(-c2ccco2)c(-c2ccco2)s1 | 5.75* | i | i | i | i | i | i | i
CC(Nc1nc(-c2ccc(F)cc2)cs1)c1nc2cc(Cl)c(N3CCCCC3)cc2n1CCOCCO (stereo unspecified) | i | i | i | i | i | i | i | i
Oc1ccc(C2C=C(c3ccc(F)cc3)Nc3ncnn32)cc1 (stereo unspecified) | i | . | . | i | . | . | . | .
Cc1ccc(C)c(N(Cc2cc3ccc(C)cc3[nH]c2=O)C(=O)c2ccco2)c1 | i | i | i | i | i | i | i | i
Cc1nn2c(=O)cc(CSCC(=O)Nc3ccccc3Cl)nc2s1 | i | i | i | i | i | . | . | .
CC1(C)CC(=O)c2sc(NS(C)(=O)=O)nc2C1 | i | i | i | i | i | . | . | .
Cc1ccc(C(=O)NC2CCCCC2)cc1 | i | i | i | i | i | . | . | .
COc1ccc(CN=CC2=C(O)CNC2=O)cc1 | i | i | i | i | i | . | . | .
